Data reported in ChEMBL document CHEMBL2062403, “Disulfide prodrugs of albitiazolium (T3/SAR97276): synthesis and biological activities” (J Med Chem, 2012).
pIC50: −log10 of the molar value.

Columns and labels:
Plasmodium falciparum = test: Antiplasmodial activity against Plasmodium falciparum assessed as inhibition of [3H]hypoxanthine incorporation after 48 hrs; assay type: functional, organism-based
How it was run: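 P. falciparum Nigerian strain blood stages, modified Desjardins microtiter test; drug contact one parasite cycle (48 h); growth read as [³H]hypoxanthine incorporation into nucleic acids; IC50 = concentration giving 50% growth inhibition.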

[1] = tested on: Plasmodium vinckei petteri; test: Antimalarial activity against Plasmodium vinckei petteri 279BY infected in ip dosed Swiss mouse assessed as reduction in parasitemia administered QD for 4 days measured on day 5; assay type: functional
How it was run: (§1)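 P. vinckei-infected mice, 4-day suppressive test, dosing once daily for 4 days by ip or oral route; vehicle DMSO for both routes except some compounds given in 0.9% NaCl (ip) or water (po); ED50 = dose inhibiting in vivo parasite growth by 50%.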

[2] = tested on: Plasmodium vinckei petteri; test: Antimalarial activity against Plasmodium vinckei petteri 279BY infected in po dosed Swiss mouse assessed as reduction in parasitemia administered QD for 4 days measured on day 5; assay type: functional; how it was run: as §1
[3] = tested on: Plasmodium vinckei petteri; test: Ratio of ED50 for Plasmodium vinckei petteri 279BY infected in […] dosed Swiss mouse; assay type: functional
Mus musculus [4] = test: Prodrug conversion in ip dosed Swiss mouse assessed as albitiazolium bromide formation administered QD for 4 days; assay type: ADME, organism-based; conditions: in vivo, 96 h
Mus musculus [5] = test: Prodrug conversion in po dosed Swiss mouse assessed as albitiazolium bromide formation administered QD for 4 days; assay type: ADME, organism-based; conditions: in vivo, 96 h
[6] = Aqueous solubility of the compound; assay type: physicochemical; conditions: water

Row | Compound | pIC50 (Plasmodium falciparum) | ED50 [1] | ED50 [2] | Ratio ED50 [3] | Drug metabolism (Mus musculus [4]) | Drug metabolism (Mus musculus [5]) | solubility [6]
1 | CCSS/C(CCOP(=O)([O-])[O-])=C(/C)N(C=O)CCCCCCCCCCCCN(C=O)/C(C)=C(/CCOP(=O)([O-])[O-])SSCC.[Li+].[Li+].[Li+].[Li+] | 5.24 | 1.1 mg/kg | 60 mg/kg | 1.8 | Active | – | –
2 | CCOP(=O)(OCC)OCC/C(SSCC)=C(\C)N(C=O)CCCCCCCCCCCCN(C=O)/C(C)=C(/CCOP(=O)(OCC)OCC)SSCC | 7.21 | > 1 mg/kg | > 90 mg/kg | – | – | – | –
3 | C/C(=C(\CCOP(=O)([O-])[O-])SSCc1ccccc1)N(C=O)CCCCCCCCCCCCN(C=O)/C(C)=C(/CCOP(=O)([O-])[O-])SSCc1ccccc1.[Li+].[Li+].[Li+].[Li+] | 5.36 | 3 mg/kg | > 90 mg/kg | – | Active | – | –
4 | CCSS/C(CCO)=C(/C)N(C=O)CCCCCCCCCCCCN(C=O)/C(C)=C(/CCO)SSCC | 8.27 | 1.1 mg/kg | 44 mg/kg | 2.5 | Active | – | –
5 | C/C1=C(\CCOC(=O)[C@@H](N)C(C)C)SS/C(CCOC(=O)[C@@H](N)C(C)C)=C(/C)N(C=O)CCCCCCCCCCCCN1C=O.Cl | 6.23 | 1 mg/kg | 37 mg/kg | 4.1 | Active | – | –
6 | CSS/C(CCOC(=O)[C@@H](N)C(C)C)=C(/C)N(C=O)CCCCCCCCCCCCN(C=O)/C(C)=C(/CCOC(=O)[C@@H](N)C(C)C)SSC.Cl | 6.80 | 1 mg/kg | 58 mg/kg | 1.7 | Active | – | –
7 | Cc1c(CCOP(=O)(O)O)sc[n+]1CCCCCCCCCCCC[n+]1csc(CCOP(=O)(O)O)c1C | 8.18 | 0.34 mg/kg | 34 mg/kg | 1 | – | – | –
8 | CC(=O)OCC/C1=C(\C)N(C=O)CCCCCCCCCCCCN(C=O)/C(C)=C(/CCOC(C)=O)SS1 | 7.62 | 1 mg/kg | 7.3 mg/kg | 13.7 | Active | – | –
9 | CSS/C(CCO)=C(/C)N(C=O)CCCCCCCCCCCCN(C=O)/C(C)=C(/CCO)SSC | 8.22 | 0.4 mg/kg | 15 mg/kg | 2.7 | Active | Active | –
10 | Cc1c(CCO)sc[n+]1CCCCCCCCCCCC[n+]1csc(CCO)c1C.[Br-].[Br-] [ALBITIAZOLIUM BROMIDE] | – | 0.2 mg/kg | 13 mg/kg | 1.5 | – | – | –
11 | C/C(=C(\CCOP1(=O)OCc2ccccc2O1)SSCc1ccccc1)N(C=O)CCCCCCCCCCCCN(C=O)/C(C)=C(/CCOP1(=O)OCc2ccccc2O1)SSCc1ccccc1 (centres undefined) | 6.06 | > 5 mg/kg | > 90 mg/kg | – | – | – | –
12 | CSS/C(CCOC(=O)[C@@H](N)CCCCN)=C(/C)N(C=O)CCCCCCCCCCCCN(C=O)/C(C)=C(/CCOC(=O)[C@@H](N)CCCCN)SSC.Cl.Cl | 6.92 | 1 mg/kg | 44 mg/kg | 2.3 | Active | – | 27 mg/mL
13 | CCN(CC)CCCC(C)Nc1ccnc2cc(Cl)ccc12 (centres undefined) [CHLOROQUINE] | – | 1.1 mg/kg | 3.4 mg/kg | – | – | – | –
14 | C/C1=C(\CCOC(=O)[C@@H](N)CCCCN)SS/C(CCOC(=O)[C@@H](N)CCCCN)=C(/C)N(C=O)CCCCCCCCCCCCN1C=O.Cl.Cl | 6.89 | 0.9 mg/kg | 50 mg/kg | 1.8 | Active | – | 27 mg/mL
15 | C/C1=C(\CCO)SS/C(CCO)=C(/C)N(C=O)CCCCCCCCCCCCN1C=O | 7.19 | 0.9 mg/kg | 22 mg/kg | – | Active | – | –
16 | C/C(=C(\CCO)SSCc1ccccc1)N(C=O)CCCCCCCCCCCCN(C=O)/C(C)=C(/CCO)SSCc1ccccc1 | 7.84 | 1.3 mg/kg | 80 mg/kg | 1.6 | Active | – | –
17 | CCCSS/C(CCO)=C(/C)N(C=O)CCCCCCCCCCCCN(C=O)/C(C)=C(/CCO)SSCCC | 8.89 | 0.5 mg/kg | > 54 mg/kg | – | Active | – | –
18 | CCSS/C(CCOP1(=O)OCc2ccccc2O1)=C(/C)N(C=O)CCCCCCCCCCCCN(C=O)/C(C)=C(/CCOP1(=O)OCc2ccccc2O1)SSCC (centres undefined) | 6.28 | 5 mg/kg | > 90 mg/kg | – | Active | – | –
